Test results reported in ChEMBL document CHEMBL4196106, “From Naproxen Repurposing to Naproxen Analogues and Their Antiviral Activity against Influenza A Virus” (J Med Chem, 2018).
Active and inactive are the calls of the source. The calls are words filed in the database; no cut-off is given here.

Experiments:
Influenza A virus [1] = assay: Stabilization of Influenza A virus nucleoprotein assessed as melting temperature at 5 to 15 uM measured for 10 mins
[2] = Binding affinity to Influenza A virus nucleoprotein by surface plasmon resonance analysis
MDCK = assay: Inhibition of nucleoprotein/polymerase acidic protein (1 to 27 residues) interaction in Influenza A virus (A/WSN/1933 (H1N1)) infected in MDCK cells by Western blot analysis; format: cell-based
How it was run: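 MDCK cells were infected with A/WSN/33 at MOI 2 for 18 h and lysed in PBS with protease inhibitors and 0.5% NP40 by freezing; nucleic acids were not digested. Streptavidin beads loaded with 250 µM biotinylated PA(1-27) were incubated with the lysate 18 h at 4 °C, with or without compound. Bound NP was detected by anti-NP monoclonal western blot.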

Influenza A virus [3] = assay: Antiviral activity against Influenza A virus (A/WSN/1933(H1N1)) infected in MDCK cells at MOI of 10^-3 assessed as decrease in viral load after 48 hrs by crystal violet staining-based plaque assay; format: functional, organism-based
How it was run: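 Serum-starved MDCK cells, 0.32 x 10^6 per well, were infected with A/WSN/33 at MOI 10^-3 (multi-cycle). Compound (0.1–500 µM) or vehicle was added immediately after adsorption. After 48 h, titres in clarified supernatant were read by plaque assay with crystal violet. Runs were in triplicate, repeated at least twice, and IC50 came from a dose-response fit.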

Influenza A virus [4] = assay: Antiviral activity against Influenza A virus (A/WSN/1933(H1N1)) infected in MDCK cells at MOI of 2 assessed as decrease in viral load after 18 hrs by immunofluorescence analysis; format: functional, organism-based
How it was run: (§1)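 MDCK or A549 cells, 0.32 x 10^6 per well, were held 24 h serum-free to 80% confluence and then infected at MOI 2. Compound (0.1–500 µM) or vehicle was added right after virus adsorption. At 18 h, viral NP was read by immunofluorescence and corrected for cell number by DAPI. Runs were in triplicate, repeated at least twice, and IC50 came from a dose-response fit.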

[5] = Cytotoxicity against MDCK cells assessed as reduction in cell viability after 48 hrs by trypan blue staining based method; parameters: species or system Canis lupus familiaris; conditions: dog
How it was run: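 MDCK cells, 3.2 x 10^5 per well, were grown 24 h and then exposed to serial compound dilutions under the same conditions as the MTT test. At 48 h, cells were washed, trypsinised and stained with Trypan blue, and viable and dead cells were counted by phase-contrast microscopy.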

[6] = Selectivity index, ratio of CC50 for MDCK cells to IC50 for Influenza A virus (A/WSN/1933(H1N1)) infected in MDCK cells at MOI of 10^-3 after 48 hrs; format: toxicity, cell-based; conditions: dog, read-out: Ratio CC50/IC50
[7] = Selectivity index, ratio of CC50 for MDCK cells to IC50 for Influenza A virus (A/WSN/1933(H1N1)) infected in MDCK cells at MOI of 2 after 18 hrs; format: toxicity, cell-based; conditions: dog, read-out: Ratio CC50/IC50
[8] = Safety index, ratio of compound CC50 to naproxen CC50 for MDCK cells by MTT assay; format: ADME, cell-based, Canis lupus familiaris; conditions: dog
Influenza A virus [9] = assay: Antiviral activity against Influenza A virus (A/Udorn/1972 (H3N2)) infected in human A549 cells assessed as decrease in viral load after 18 hrs by immunofluorescence analysis; format: functional, organism-based; conditions: A549, 18 h; how it was run: as §1
[10] = Selectivity index, ratio of CC50 for human A549 cells to IC50 for Influenza A virus (A/Udorn/1972 (H3N2)) after 18 hrs; format: toxicity; conditions: read-out: Ratio CC50/IC50
Influenza A virus [11] = assay: Antiviral activity against Influenza A virus (A/Udorn/1972 (H3N2)) infected in MDCK cells at MOI of 2 assessed as decrease in viral load after 18 hrs by immunofluorescence analysis; format: functional, organism-based; how it was run: as §1
[12] = Selectivity index, ratio of CC50 for MDCK cells to IC50 for Influenza A virus (A/Udorn/1972 (H3N2)) infected in MDCK cells at MOI of 2 after 18 hrs; format: toxicity, cell-based; conditions: dog, read-out: Ratio CC50/IC50
Influenza A virus [13] = assay: Antiviral activity against pandemic Influenza A virus (A/Netherlands/602/09(H1N1)) infected in MDCK cells at MOI of 10^-3 assessed as decrease in viral load after 18 hrs by immunofluorescence analysis; format: functional, organism-based
[14] = Selectivity index, ratio of CC50 for MDCK cells to IC50 for pandemic Influenza A virus (A/Netherlands/602/09(H1N1)) infected in MDCK cells at MOI of 10^-3 after 18 hrs; format: toxicity, cell-based; conditions: dog, read-out: Ratio CC50/IC50
A549 = assay: Downregulation of COX2 level in human A549 cells infected with Influenza A virus at MOI of 2 at 100 uM after 18 hrs in presence of gamma-ATP by immunofluorescence analysis; format: cell-based; conditions: a549, 18 h
How it was run: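 A549 cells were pretreated with compound for 30 min, then either infected with IAV at MOI 2 for 18 h or activated with 100 µM γ-ATP for 1 h with or without compound. Cells were fixed in 3% PFA and permeabilised with 0.1% triton. COX2 was immunostained overnight with a primary antibody and detected with an Alexa 647 secondary.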

Influenza A virus [15] = assay: Antiviral activity against Influenza A virus (A/Puerto Rico/8/1934(H1N1)) infected in C57BL/6J mouse assessed as increase in mouse survival at 8 mg/mouse/day, ip qd treated up to day 2 starting at 5 to 10 mins post infection measured at day 12; format: functional, organism-based
How it was run: (§2)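 Intranasal A/PR/8/34 challenge at 500 PFU in female C57BL/6J mice, 5–6 weeks old, under ketamine/xylazine. Dosing was i.p. once daily on days 0, 1 and 2, starting 5–10 min post-inoculation; 1 mg/mouse is 50 mg/kg and 8 mg/mouse is 400 mg/kg. There were 10 mice per group, with saline vehicle. Survival and body weight were scored daily, with 20% weight loss as the mortality endpoint.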

Influenza A virus [16] = assay: Antiviral activity against Influenza A virus (A/Puerto Rico/8/1934(H1N1)) infected in C57BL/6J mouse assessed as recovery of weight loss at 8 mg/mouse/day, ip qd […] starting at 5 to 10 mins post infection measured up to day 12; format: functional, organism-based
Influenza A virus [17] = assay: Antiviral activity against Influenza A virus (A/Puerto Rico/8/1934(H1N1)) infected in C57BL/6J mouse assessed as decrease in viral load in bronchoalveolar lavage at 8 mg/mouse/day, ip qd treated up to day 2 starting at 5 to 10 mins post infection relative to control; format: functional
How it was run: (§3)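 Female C57BL/6J mice, 5–6 weeks old, were anaesthetised with ketamine/xylazine (43/5 mg/kg) and inoculated intranasally with A/PR/8/34 at 500 PFU. Treatment was i.p. once daily on days 0, 1 and 2, starting 5–10 min after inoculation; 1 mg/mouse is 50 mg/kg and 8 mg/mouse is 400 mg/kg. BAL infectious titre was measured by plaque assay against saline-treated mice.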

[18] = target: PA/PB1 (Influenza A virus (A/Puerto Rico/8/1934(H1N1)), UniProt P03431+P03433); assay: Binding affinity to biotin labelled Influenza A virus polymerase acidic protein (1 to 27 residues) by surface plasmon resonance analysis; format: protein assay
How it was run: (§4)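 Biotinylated PA(1-27) was captured on the chip at about 1500 RU, with a scrambled peptide on the same chip at similar RU. NP (12–2500 nM), alone or as NP-DNA complex, was injected with or without compound up to 50 µM. Running buffer was 20 mM Tris-HCl pH 7.4, 300 mM NaCl, 0.005% P20, at 25 °C and 30 µl/min. Regeneration used guanidinium chloride then 10 mM NaOH.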

Influenza A virus [19] = assay: Inhibition of Influenza A virus nucleoprotein/polymerase acidic protein (1 to 27 residues) complex formation at 100 nM by surface plasmon resonance analysis; how it was run: as §4
[20] = (§5) Inhibition of Influenza A virus nucleoprotein/polymerase acidic protein (1 to 27 residues) complex formation in presence of DNA by surface plasmon resonance analysis; how it was run: as §4
Influenza A virus [21] = assay: as §5; how it was run: as §4
Influenza A virus [22] = assay: Potency index, ratio of naproxen IC50 to compound IC50 for Influenza A virus (A/WSN/1933(H1N1)) infected in MDCK cells at MOI of 2 after 18 hrs by immunofluorescence analysis; format: functional
Influenza A virus [23] = assay: Antiviral activity against Influenza A virus (A/Udorn/1972 (H3N2)) infected in MDCK cells at MOI of 10^-3 assessed as decrease in viral load after 18 hrs by crystal violet staining-based plaque assay; format: functional, organism-based
Influenza A virus [24] = assay: Antiviral activity against Influenza A virus (A/Udorn/1972 (H3N2)) infected in MDCK cells at MOI of 0.2 assessed as decrease in viral load after 18 hrs by immunofluorescence analysis; format: functional, organism-based
Influenza A virus [25] = assay: Antiviral activity against Influenza A virus (A/Puerto Rico/8/1934(H1N1)) infected in C57BL/6J mouse assessed as recovery of weight loss at 1 mg/mouse/day, ip qd treated up to day 2 starting at 5 to 10 mins post infection measured up to day 12 relative to control; format: functional; how it was run: as §2
Influenza A virus [26] = assay: Antiviral activity against Influenza A virus (A/Puerto Rico/8/1934(H1N1)) infected in ip dosed C57BL/6J mouse assessed as increase in mouse survival administered once daily treated up to day 2 starting at 5 to 10 mins post infection; format: functional, organism-based; how it was run: as §2
Influenza A virus [27] = assay: Antiviral activity against Influenza A virus (A/Puerto Rico/8/1934(H1N1)) infected in C57BL/6J mouse assessed as survival at 1 to 8 mg/mouse/day, ip qd treated up to day 2 starting at 5 to 10 mins post infection measured at day 12 relative to control; format: functional; how it was run: as §2
Influenza A virus [28] = assay: Antiviral activity against Influenza A virus (A/Puerto Rico/8/1934(H1N1)) infected in C57BL/6J mouse assessed as recovery of weight loss at 8 mg/mouse/day, ip qd treated up to day 2 starting at 5 to 10 mins post infection measured up to day 12 relative to control; format: functional; how it was run: as §2
Influenza A virus [29] = assay: Antiviral activity against Influenza A virus (A/Puerto Rico/8/1934(H1N1)) infected in C57BL/6J mouse assessed as decrease in viral load in bronchoalveolar lavage at 1 mg/mouse/day, ip qd treated up to day 2 starting at 5 to 10 mins post infection relative to control; format: functional; how it was run: as §3

COc1ccc2cc(-c3c(C(=O)[O-])ccc(Oc4ccc(N)cc4)c3C(=O)[O-])ccc2c1.[Na+].[Na+]
Tm (Influenza A virus [1]): 48 °C | Ki [2]: 0.03 µM | inhibition (active/not active) (MDCK): Active | IC50 (Influenza A virus [3]): 1.3 µM | IC50 (Influenza A virus [4]): 13 µM | CC50 at 48 h [5]: ≥ 10000 µM | selectivity ratio at 48 h [6]: 9230 | selectivity ratio at 18 h [7]: 923 | selectivity ratio [8]: 10 | IC50 (Influenza A virus [9]): 17 µM | selectivity ratio at 18 h [10]: 706 | IC50 (Influenza A virus [11]): 13 µM | selectivity ratio at 18 h [12]: 923 | IC50 (Influenza A virus [13]): 0.7 µM | selectivity ratio at 18 h [14]: 17100 | Activity (A549): Non-Toxic

CCOC(=O)C1=C[C@@H](OC(CC)CC)[C@H](NC(C)=O)[C@@H](N)C1 [OSELTAMIVIR]
Activity (Influenza A virus [15]): Active | Activity (Influenza A virus [16]): inactive | fold change (FC) (Influenza A virus [17]): 260

COc1ccc2cc(-c3c(C(=O)[O-])cccc3C(=O)[O-])ccc2c1.[Na+].[Na+]
Tm (Influenza A virus [1]): 46 °C | Ki [2]: 0.097 µM | Ki [18]: 30 µM | inhibition (active/not active) (MDCK): Active | inhibition (Influenza A virus [19]): Active | IC50 [20]: 0.03 µM | inhibition (Influenza A virus [21]): Dose-dependent effect | IC50 (Influenza A virus [3]): 2.9 µM | IC50 (Influenza A virus [4]): 19 µM | selectivity ratio at 48 h [6]: 4480 to 5200 | selectivity ratio at 18 h [7]: 684 | selectivity ratio [8]: 10 | IC50 (Influenza A virus [9]): 25 µM | selectivity ratio at 18 h [10]: 520 | Ratio IC50 (Influenza A virus [22]): 5 | IC50 (Influenza A virus [23]): 2 µM | IC50 (Influenza A virus [11]): 20 µM | selectivity ratio at 18 h [12]: 650 | IC50 (Influenza A virus [24]): 7 µM | IC50 (Influenza A virus [13]): 1.8 µM | selectivity ratio at 18 h [14]: 7220 | Activity (A549): Non-Toxic | Activity (Influenza A virus [25]): >=95% | Activity (Influenza A virus [26]): Dose-dependent effect | Survival (Influenza A virus [27]): 70% | Activity (Influenza A virus [15]): Active | Activity (Influenza A virus [28]): 5% | Activity (Influenza A virus [16]): Active | fold change (FC) (Influenza A virus [29]): 6 | fold change (FC) (Influenza A virus [17]): 120
